The source made the active and inactive calls. The rule behind the calls is not given here.
Tests used:
[1] = Stabilization of 5'-FAM/3'-TAMRA labeled c-Myc Pu22 G-quadruplex DNA (unknown origin) assessed as change in melting temperature at 2 uM by FRET assay
How it was run: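 FRET melting of FAM/TAMRA-labelled FPu22T (0.2 μM) in 10 mM Tris-HCl pH 7.4 with 2 mM KCl, ligand 2 μM, in a real-time PCR machine. Excitation 470 nm, emission 530 nm, read every 1 °C from 37 to 99 °C after 30 s hold at each step; ΔTm versus probe alone.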

[2] = Stabilization of c-Myc Pu27 G-quadruplex DNA (unknown origin) assessed as induction of parallel G-quadruplex formation in absence of K+ ions by CD spectroscopic analysis
[3] = Binding affinity to 5'-FAM labeled c-Myc Pu27 G-quadruplex DNA (unknown origin) in presence of K+ ions by MST analysis
How it was run: (§1)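 The DNA was annealed at 95 °C for 5 min, slowly cooled and held at 4 °C overnight. Ligand was run as a 12-point series, 0–20 μM for Pu27 and up to 200 μM for duplex. MST was measured, and KD was fitted to a Hill model from three replicates.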

[4] = Selectivity ratio of Kd for 5'-FAM labeled duplex DNA (unknown origin) to Kd for 5'-FAM labeled c-Myc Pu27 G-quadruplex DNA (unknown origin)
How it was run: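 MST binding: FAM-Pu27 or FAM-duplex oligo at 10 μM in 10 mM Tris-HCl pH 7.4 with 150 mM KCl, annealed 95 °C 5 min, slow-cooled, held 4 °C overnight. Ligand titrated as a 12-point series, 0–20 μM for G4 or up to 200 μM for duplex. KD fitted with Hill model; three replicates.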

[5] = Stabilization of c-Myc Pu27 G-quadruplex DNA (unknown origin) assessed as induction of parallel G-quadruplex formation in absence of K+ ions by CD spectroscopic analysis
How it was run: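 CD spectra: Pu27 at 5 μM in 10 mM Tris-HCl pH 7.4 without or with 100 mM KCl, annealed 95 °C 5 min, slow-cooled, kept at 4 °C overnight, with ligand. Scanned 230–400 in a 4 mm quartz cuvette, 1 nm bandwidth and step, 0.5 s/point; buffer baseline subtracted.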

[6] = system: Raji; assay: Antiproliferative activity against human Raji cells after 48 hrs by MTT assay; format: functional, cell-based
How it was run: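 RAJI cells were seeded at 5 × 10^3 cells per well and treated for 48 h, with a DMSO-matched control. MTT at 0.5 mg/mL was added for 4 h at 37 °C, followed by overnight lysis at 37 °C and absorbance at 570 nm. Each assay was done in triplicate. IC50 came from the dose-dependent percentage survival versus the control.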

[7] = Binding affinity to 5'-FAM labeled duplex DNA (unknown origin) by MST analysis; how it was run: as §1
[8] = organism: Homo sapiens; assay: Effect on c-Myc DNA translocated chromosome product in human Raji cells assessed as decrease in amplification of exon-2 at 1 uM after 12 hrs by RT-PCR method; format: cell-based
How it was run: (§2)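 Cells treated 12 h with compound at various concentrations, untreated cells as control. Total RNA (2 μg) reverse-transcribed with oligo dT18 and M-MLV (42 °C 1 h). c-MYC exons 1 and 2, NM23-H2 and β-actin amplified by real-time PCR, products checked on 1% agarose gel. Three independent repeats, mean ± SEM, two-tailed unpaired t test versus untreated.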

[9] = Inhibition of NM23-H2 binding to 5'-FAM labeled c-Myc Pu27 G-quadruplex DNA (unknown origin) at 10 uM preincubated for 1 hr followed by NM23-H2 addition by electrophoretic mobility shift assay relative to control
How it was run: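 Annealed labeled Pu27 (1.5 μM) preincubated 1 h at 25 °C with 10 μM ligand or 5% DMSO. Recombinant His-tagged NM23-H2 (0.5 μM, E. coli BL21, nickel-purified) then added for 1 h at 37 °C. Complexes resolved on 5% native polyacrylamide gel in 0.5× TBE at 4 °C. Inhibition taken as loss of complex band intensity versus no-compound band set at 100%. Run three times.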

[10] = organism: Homo sapiens; assay: Stabilization of c-Myc G-quadruplex DNA in human Raji cells assessed as decrease in amplification of exon-1 at 1 uM after 12 hrs by RT-PCR method; format: cell-based; how it was run: as §2
[11] = organism: Homo sapiens; assay: Stabilization of c-Myc G-quadruplex DNA in human CA46 cells assessed as decrease in amplification of exon-1 at 1 uM after 12 hrs by RT-PCR method; format: cell-based; how it was run: as §2
[12] = organism: Homo sapiens; assay: Effect on c-Myc DNA translocated chromosome product in human CA46 cells assessed as decrease in amplification of exon-2 at 1 uM after 12 hrs by RT-PCR method; format: cell-based; how it was run: as §2

Structure (SMILES)	ΔTm [1]	Activity [2]	Kd [3]	Selectivity ratio [4]	Activity [5]	IC50 [6]	Activity [3]	Activity [7]	Activity [8]	Activity [1]	inhibition [9]	Activity [10]	Activity [11]	Activity [12]
CCN(CC)CCCNC(=O)COc1ccc2oc3c(NCCCN(CC)CC)c4ccccc4nc3c2c1	13.5 to 36.7 °C	Active		2.9 to 9.7	Active	1000 to 4000 nM	Active							
CN(C)CCCNc1c2ccccc2nc2c1[nH]c1ccccc12			7800 nM	1.02					Active	Active	Active	Active	Active	Active
C[n+]1c2ccccc2c(NCCCN2CCOCC2)c2oc3ccc(OCC(=O)NCCCN4CCOCC4)cc3c21	36.1 °C	Active			Active		Active	Active						
CCN(CC)CCNC(=O)COc1ccc2oc3c(NCCN(CC)CC)c4ccccc4[n+](C)c3c2c1	13.5 to 36.7 °C	Active	800 nM		Active			Active						
CCN(CC)CCNC(=O)COc1ccc2oc3c(NCCN(CC)CC)c4ccccc4nc3c2c1	13.5 to 36.7 °C	Active		2.9 to 9.7	Active	1000 to 4000 nM	Active							
CN(C)CCCNc1c2ccccc2nc2c1oc1c(OCCCN(C)C)cccc12	13.5 °C	Active	1300 to 4900 nM	2.5 to 10.1	Active	1000 to 4000 nM								
CCN(CC)CCCNC(=O)COc1ccc2oc3c(NCCCN(CC)CC)c4ccccc4[n+](C)c3c2c1	13.5 to 36.7 °C	Active	700 nM		Active			Active						
C[n+]1c2ccccc2c(NCCN2CCOCC2)c2oc3ccc(OCC(=O)NCCN4CCOCC4)cc3c21	28.4 °C	Active			Active		Active	Active						
CN(C)CCNC(=O)COc1ccc2oc3c(NCCN(C)C)c4ccccc4[n+](C)c3c2c1	13.5 to 36.7 °C	Active			Active		Active	Active						
CN(C)CCCNc1c2ccccc2nc2c1oc1cc(OCCCN(C)C)ccc12	22.1 to 25.2 °C	Active	1300 to 4900 nM	2.5 to 10.1	Active	1000 to 4000 nM								
CN(C)CCCNc1c2ccccc2[n+](C)c2c1oc1ccc(OCCC[N+](C)(C)C)cc12	33.1 to 36.7 °C	Active			Active		Active	Active						
O=C(COc1ccc2oc3c(NCCN4CCCCC4)c4ccccc4nc3c2c1)NCCN1CCCCC1	13.5 to 36.7 °C	Active		2.9 to 9.7	Active	1000 to 4000 nM	Active							

More lines, main results first:

ΔTm [1]	Activity [2]	Kd [3]	Selectivity ratio [4]	Activity [5]	IC50 [6]	Activity [3]	Activity [7]	Structure (SMILES)	Activity [8]	Activity [1]	inhibition [9]	Activity [10]	Activity [11]	Activity [12]
22.1 to 25.2 °C	Active	1300 to 4900 nM	2.5 to 10.1	Active	1000 to 4000 nM			CN(C)CCCNc1c2ccccc2nc2c1oc1cc(OCCN(C)C)ccc12						
21.2 °C	Active		2.9 to 9.7	Active	1000 to 4000 nM	Active		CN(C)CCCNC(=O)COc1ccc2oc3c(NCCCN(C)C)c4ccccc4nc3c2c1						
13.5 to 36.7 °C	Active			Active		Active	Active	CN(C)CCCCNC(=O)COc1ccc2oc3c(NCCCCN(C)C)c4ccccc4[n+](C)c3c2c1						
18.6 °C	Active	1300 to 4900 nM	2.5 to 10.1	Active	1000 to 4000 nM			CN(C)CCCNc1c2ccccc2nc2c1oc1c(OCCN(C)C)cccc12						
35.6 °C	Active			Active		Active	Active	CN(C)CCCNC(=O)COc1ccc2oc3c(NCCCN(C)C)c4ccccc4[n+](C)c3c2c1						
22.1 to 25.2 °C	Active	1300 to 4900 nM	2.5 to 10.1	Active	1000 to 4000 nM			CN(C)CCCNc1c2ccccc2nc2c1oc1ccc(OCCN(C)C)cc12						
33.1 to 36.7 °C	Active			Active		Active	Active	CN(C)CCCNc1c2ccccc2[n+](C)c2c1oc1ccc(OCC[N+](C)(C)C)cc12						
13.5 to 36.7 °C	Active		2.9 to 9.7	Active	1000 to 4000 nM	Active		CN(C)CCNC(=O)COc1ccc2oc3c(NCCN(C)C)c4ccccc4nc3c2c1						
35.2 °C	Active			Active		Active	Active	C[n+]1c2ccccc2c(NCCCN2CCCCC2)c2oc3ccc(OCC(=O)NCCCN4CCCCC4)cc3c21						
33.1 to 36.7 °C	Active			Active		Active	Active	CN(C)CCNc1c2ccccc2[n+](C)c2c1oc1ccc(OCC[N+](C)(C)C)cc12						
13.5 to 36.7 °C	Active			Active		Active	Active	CN1CCN(CCNC(=O)COc2ccc3oc4c(NCCN5CCN(C)CC5)c5ccccc5[n+](C)c4c3c2)CC1						
22.1 to 25.2 °C	Active	1300 to 4900 nM	2.5 to 10.1	Active	1000 to 4000 nM			CN(C)CCCNc1c2ccccc2nc2c1oc1ccc(OCCCN(C)C)cc12						
33.1 to 36.7 °C	Active			Active		Active	Active	CN(C)CCCNc1c2ccccc2[n+](C)c2c1oc1ccc(OCC3CC[N+](C)(C)CC3)cc12						
13.5 to 36.7 °C	Active	1300 to 4900 nM	2.5 to 10.1	Active	1000 to 4000 nM			CN(C)CCNc1c2ccccc2nc2c1oc1ccc(OCCN(C)C)cc12						
30 °C	Active			Active		Active	Active	C[n+]1c2ccccc2c(NCCN2CCCCC2)c2oc3ccc(OCC(=O)NCCN4CCCCC4)cc3c21						

Reference: ChEMBL document CHEMBL4011629, “New Disubstituted Quindoline Derivatives Inhibiting Burkitt's Lymphoma Cell Proliferation by Impeding c-MYC Transcription” (J Med Chem, 2017)
